The results in this text go back to ChEMBL document CHEMBL3046705, “Design and synthesis of benzoylphenylureas with fluorinated substituents on the aniline ring as insect growth regulators” (2011).

What all share (assay type): functional
In experiment [1] the test system is Mythimna separata. As to the kind of experiment: Insecticidal activity against fourth-instar larval stage of Mythimna separata (Oriental armyworm) infested drug-pretreated corn leaves assessed as mortality at 5 mg/l at 25 +/-1 degC after 4 days.
In experiment [2] the test system is Culex pipiens pallens. As to the kind of experiment: Insecticidal activity against fourth-instar larval stage of Culex pipiens pallens (mosquito) assessed as mortality at 2 mg/l at 25 +/-1 degC after 8 days. The settings on record: 192 h. The procedure, abridged:
(§1)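 Larvicidal test against mosquito larvae followed a previously reported procedure. Test solutions were made by dissolving each compound in acetone and adding distilled water to give the series of concentrations.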

The test system of experiment [3] is Mythimna separata. The experiment is described as follows: Insecticidal activity against fourth-instar larval stage of Mythimna separata (Oriental armyworm) infested drug-pretreated corn leaves assessed as mortality at 10 mg/l at 25 +/-1 degC after 4 days.
Experiment [4] has as its system Mythimna separata. As to the kind of experiment: Insecticidal activity against fourth-instar larval stage of Mythimna separata (Oriental armyworm) infested drug-pretreated corn leaves assessed as mortality at 25 mg/l at 25 +/-1 degC after 4 days.
For experiment [5], the system named is Mythimna separata. As to the kind of experiment: Insecticidal activity against fourth-instar larval stage of Mythimna separata (Oriental armyworm) infested drug-pretreated corn leaves assessed as mortality at 1 mg/l at 25 +/-1 degC after 4 days.
For experiment [6], the system named is Culex pipiens pallens. The experiment is described as follows: Insecticidal activity against fourth-instar larval stage of Culex pipiens pallens (mosquito) assessed as mortality at 0.005 mg/l at 25 +/-1 degC after 8 days. The settings on record: 192 h. The procedure, abridged: as §1
In experiment [7] the test system is Mythimna separata. The experiment is described as follows: Insecticidal activity against fourth-instar larval stage of Mythimna separata (Oriental armyworm) infested drug-pretreated corn leaves assessed as mortality at 2.5 mg/l at 25 +/-1 degC after 4 days.
Experiment [8] relates to Culex pipiens pallens. As to the kind of experiment: Insecticidal activity against fourth-instar larval stage of Culex pipiens pallens (mosquito) assessed as mortality at 0.0025 mg/l at 25 +/-1 degC after 8 days. The settings on record: 192 h. The procedure, abridged: as §1
In experiment [9] the test system is Culex pipiens pallens. As to the kind of experiment: Insecticidal activity against fourth-instar larval stage of Culex pipiens pallens (mosquito) assessed as mortality at 0.025 mg/l at 25 +/-1 degC after 8 days. The settings on record: 192 h. The gist of the method: as §1
Experiment [10] has as its system Culex pipiens pallens. As to the kind of experiment: Insecticidal activity against fourth-instar larval stage of Culex pipiens pallens (mosquito) assessed as mortality at 0.05 mg/l at 25 +/-1 degC after 8 days. The conditions noted are these: 192 h. The gist of the method:
as §1

For experiment [11], the system named is Culex pipiens pallens. As to the kind of experiment: Insecticidal activity against fourth-instar larval stage of Culex pipiens pallens (mosquito) assessed as mortality at 0.1 mg/l at 25 +/-1 degC after 8 days. The conditions noted are these: 192 h. The procedure, abridged:
as §1

Experiment [12] has as its system Culex pipiens pallens. As to the kind of experiment: Insecticidal activity against fourth-instar larval stage of Culex pipiens pallens (mosquito) assessed as mortality at 0.25 mg/l at 25 +/-1 degC after 8 days. The conditions noted are these: 192 h. The gist of the method: as §1
For experiment [13], the system named is Culex pipiens pallens. As to the kind of experiment: Insecticidal activity against fourth-instar larval stage of Culex pipiens pallens (mosquito) assessed as mortality at 0.01 mg/l at 25 +/-1 degC after 8 days. The conditions noted are these: 192 h. The procedure, abridged: as §1
Experiment [14] has as its system Mythimna separata. The experiment is described as follows: Insecticidal activity against fourth-instar larval stage of Mythimna separata (Oriental armyworm) infested drug-pretreated corn leaves assessed as mortality at 100 mg/l at 25 +/-1 degC after 4 days.
The test system of experiment [15] is Mythimna separata. As to the kind of experiment: Insecticidal activity against fourth-instar larval stage of Mythimna separata (Oriental armyworm) infested drug-pretreated corn leaves assessed as mortality at 200 mg/l at 25 +/-1 degC after 4 days.
Experiment [16] relates to Mythimna separata. The experiment is described as follows: Insecticidal activity against fourth-instar larval stage of Mythimna separata (Oriental armyworm) infested drug-pretreated corn leaves assessed as mortality at 50 mg/l at 25 +/-1 degC after 4 days.

Regarding `O=C(NC(=O)c1c(F)cccc1F)Nc1ccc(COc2cc(Cl)c(OC(F)(F)C(F)F)c(Cl)c2)cc1`, the mortality at 5 µg/mL in [1] worked out at 10%. Also, in experiment [2], the mortality at 2 µg/mL was 0%. The mortality at 10 µg/mL in [3] stood at 40%. For the same molecule, the mortality at 25 µg/mL in experiment [4] amounted to 100%.
Take `O=C(NC(=O)c1c(F)cccc1F)Nc1ccc(Oc2cc(Cl)c(OC(F)(F)C(F)F)c(Cl)c2)cc1`: the mortality at 1 µg/mL in experiment [5] is 0%. Also, in [6], the mortality at 0.005 µg/mL is 100%. Moreover, in experiment [7], the mortality at 2.5 µg/mL was 100%. For the same molecule, the mortality at 0.0025 µg/mL in experiment [8] came to 50%.
Regarding `O=C(NC(=O)c1c(F)cccc1F)Nc1ccc(OC(C(F)(F)F)C(F)(F)F)cc1`, in [9], the mortality at 0.025 µg/mL amounted to 70%. Moreover, the mortality at 5 µg/mL in [1] stood at 90%. The mortality at 1 µg/mL in experiment [5] came to 0%. Further, the mortality at 2.5 µg/mL in [7] stood at 80%. Besides, the mortality at 0.05 µg/mL in [10] was 80%. In experiment [11], the mortality at 0.1 µg/mL was found to be 100%.
On to `O=C(NC(=O)c1c(F)cccc1F)Nc1cc(Cl)c(OC(F)(F)C(F)F)c(Cl)c1` [HEXAFLUMURON], for which, in [12], the mortality at 0.25 µg/mL was determined as 100%. The mortality at 10 µg/mL in experiment [3] stood at 80%.
With `O=C(NC(=O)c1c(F)cccc1F)Nc1ccc(C(F)(C(F)(F)F)C(F)(F)F)cc1`, the mortality at 0.01 µg/mL in [13] was 100%. Further, the mortality at 5 µg/mL in [1] was 100%. The mortality at 1 µg/mL in [5] is 0%. In addition, the mortality at 0.005 µg/mL in experiment [6] is 90%. For the same molecule, in experiment [7], the mortality at 2.5 µg/mL amounted to 90%. In addition, the mortality at 0.0025 µg/mL in experiment [8] turned out to be 80%.
As to `O=C(NC(=O)c1c(F)cccc1F)Nc1ccc(COC(C(F)(F)F)C(F)(F)F)cc1`, the mortality at 100 µg/mL in [14] is 10%. In addition, in experiment [15], the mortality at 200 µg/mL was determined as 40%. For the same molecule, the mortality at 0.25 µg/mL in experiment [12] is 100%. Besides, the mortality at 0.05 µg/mL in experiment [10] turned out to be 30%. The mortality at 0.1 µg/mL in [11] stood at 80%. In [16], the mortality at 50 µg/mL was 0%.
As for `O=C(NC(=O)c1c(F)cccc1F)Nc1ccc(Oc2cc(Cl)c(OC(F)(F)C(F)F)c(Cl)c2)c(Cl)c1`, the mortality at 0.025 µg/mL in experiment [9] stood at 100%. In experiment [13], the mortality at 0.01 µg/mL was determined as 80%. The mortality at 0.005 µg/mL in experiment [6] is 30%. Moreover, in experiment [3], the mortality at 10 µg/mL worked out at 60%. The mortality at 50 µg/mL in experiment [16] was found to be 100%. Also, the mortality at 25 µg/mL in experiment [4] is 90%.
With `O=C(NC(=O)c1c(F)cccc1F)Nc1ccc(OCC=C(Cl)Cl)cc1`, in experiment [9], the mortality at 0.025 µg/mL was 60%. Further, the mortality at 100 µg/mL in [14] came out at 80%. Further, the mortality at 200 µg/mL in [15] was 90%. Also, in experiment [10], the mortality at 0.05 µg/mL turned out to be 70%. Also, the mortality at 0.1 µg/mL in experiment [11] came to 100%. In experiment [16], the mortality at 50 µg/mL amounted to 60%.
